From ChEMBL document CHEMBL3853286, “Screening and Biological Effects of Marine Pyrroloiminoquinone Alkaloids: Potential Inhibitors of the HIF-1α/p300 Interaction” (J Nat Prod, 2016)
The source made the active and inactive calls. The calls are words filed in the database; no cut-off is given here.

Columns and labels:
[1] = biological target: T1, Hypoxia-inducible factor 1-alpha (Homo sapiens, UniProt Q16665); test: Displacement of GST-tagged p300-CH1 domain (323 to 423 residues) from synthetic biotinylated HIF-1alpha C-TAD domain (786 to 826 residues) (unknown origin) measured after overnight incubation by fluorescence analysis
Outline: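 Cell-free protein–protein displacement assay. The p300 CH1 domain is displaced from the HIF-1α C-TAD, which is immobilized on streptavidin-coated plates. IC50 values derived.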
Target sequence in this assay (Q16665 whole entry, the tested form may be a part): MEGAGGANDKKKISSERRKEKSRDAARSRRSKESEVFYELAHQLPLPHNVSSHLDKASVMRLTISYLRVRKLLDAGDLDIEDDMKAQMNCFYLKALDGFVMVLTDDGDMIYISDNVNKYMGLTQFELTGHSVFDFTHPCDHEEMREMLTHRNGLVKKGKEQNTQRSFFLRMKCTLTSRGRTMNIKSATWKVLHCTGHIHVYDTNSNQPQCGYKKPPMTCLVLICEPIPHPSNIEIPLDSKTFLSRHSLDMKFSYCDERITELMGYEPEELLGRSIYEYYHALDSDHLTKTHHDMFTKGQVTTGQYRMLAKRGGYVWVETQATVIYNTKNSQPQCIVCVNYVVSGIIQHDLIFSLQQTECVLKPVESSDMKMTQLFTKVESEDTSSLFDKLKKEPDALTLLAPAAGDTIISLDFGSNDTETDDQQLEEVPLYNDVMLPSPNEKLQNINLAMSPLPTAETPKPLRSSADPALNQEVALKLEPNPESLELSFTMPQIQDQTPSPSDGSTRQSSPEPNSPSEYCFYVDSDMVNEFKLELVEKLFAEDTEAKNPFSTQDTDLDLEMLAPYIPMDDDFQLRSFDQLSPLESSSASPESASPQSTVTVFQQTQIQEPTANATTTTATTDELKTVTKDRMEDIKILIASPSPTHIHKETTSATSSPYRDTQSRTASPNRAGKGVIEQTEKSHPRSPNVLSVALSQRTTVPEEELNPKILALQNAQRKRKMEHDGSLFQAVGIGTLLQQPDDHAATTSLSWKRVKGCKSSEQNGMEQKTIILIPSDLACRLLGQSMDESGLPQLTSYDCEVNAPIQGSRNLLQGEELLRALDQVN

[2] = biological target: T1, Hypoxia-inducible factor 1-alpha; test: Inhibition of hypoxia-induced HIF1alpha transcriptional activity in human LNCAP cells at 0.25 to 0.5 uM measured after 18 hrs by hypoxia response element-driven dual luciferase reporter gene assay relative to hypoxia control; type: cell-based
Target sequence in this assay (Q16665 whole entry, looked up, the tested form may be a part): as the sequence (Q16665 whole entry, the tested form may be a part) above

[3] = biological target: T1, Hypoxia-inducible factor 1-alpha; test: Inhibition of hypoxia-induced HIF1alpha transcriptional activity in human HCT116 cells at 0.25 to 0.5 uM measured after 18 hrs by hypoxia response element-driven dual luciferase reporter gene assay relative to hypoxia control; type: cell-based; conditions: HCT-116
Outline: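 HCT 116 cells seeded 50 000/well and cotransfected with 100 ng pGL4.42 (4×HRE-firefly luciferase) and 10 ng pRL-TK Renilla using Lipofectamine 2000. After 24 h, cells treated in medium with 0.1% FBS, compound 0.01–10 μM. Incubated 18 h at 0.5% O2 or normoxia. HRE:TK signal divided by the mean of the DMSO hypoxic controls gives fold-induction. Quadruplicate wells, triplicate experiments.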
Target sequence in this assay (Q16665 whole entry, looked up, the tested form may be a part): as the sequence (Q16665 whole entry, the tested form may be a part) above

[4] = biological target: T1, Hypoxia-inducible factor 1-alpha; test: Inhibition of HIF-1alpha in human LNCAP cells assessed as decrease in VEGF secretion at 0.5 uM measured after 18 hrs under hypoxic conditions by ELISA; type: cell-based
Outline: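 LNCaP cells seeded 15 000/well in 96-well plates and incubated overnight at 37 °C. Medium then replaced with medium containing 0.1% charcoal-stripped FBS plus compound at 0.25, 0.5 or 1 μM, or DMSO control. Incubated 18 h at 1% O2. Supernatant diluted 2-fold and VEGF quantified by Quantikine ELISA. Values normalised per cell using CCK-8 viability. Triplicate experiments; exact Wilcoxon test with Hochberg correction.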
Target sequence in this assay (Q16665 whole entry, looked up, the tested form may be a part): as the sequence (Q16665 whole entry, the tested form may be a part) above

[5] = biological target: T1, Hypoxia-inducible factor 1-alpha; test: Inhibition of HIF-1alpha in human PC3 cells assessed as decrease in VEGF mRNA expression level; type: cell-based; conditions: PC-3
Target sequence in this assay (Q16665 whole entry, looked up, the tested form may be a part): as the sequence (Q16665 whole entry, the tested form may be a part) above

[6] = biological target: T1, Hypoxia-inducible factor 1-alpha; test: Inhibition of HIF-1alpha in human PC3 cells assessed as decrease in LDHA mRNA expression level; type: cell-based; conditions: PC-3
Target sequence in this assay (Q16665 whole entry, looked up, the tested form may be a part): as the sequence (Q16665 whole entry, the tested form may be a part) above

[7] = biological target: T1, Hypoxia-inducible factor 1-alpha; test: Inhibition of HIF-1alpha in human PC3 cells assessed as decrease in ENO1 mRNA expression level; type: cell-based; conditions: PC-3
Target sequence in this assay (Q16665 whole entry, looked up, the tested form may be a part): as the sequence (Q16665 whole entry, the tested form may be a part) above

[8] = biological target: T1, Hypoxia-inducible factor 1-alpha; test: Inhibition of hypoxia-induced HIF1alpha transcriptional activity in human HCT116 cells at 0.1 to 10 uM measured after 18 hrs by hypoxia response element-driven dual luciferase reporter gene assay relative to hypoxia control; type: cell-based; conditions: HCT-116
Outline: (§1)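 HCT 116 cells seeded 50 000/well and cotransfected (Lipofectamine 2000) with 100 ng pGL4.42 HRE-firefly luciferase and 10 ng pRL-TK Renilla. After 24 h, treated in 0.1% FBS medium with compound (0.01−10 μM), chetomin (0.5 μM) or tirapazamine (25 μM). Incubated 18 h at 0.5% O2 or normoxia. HRE:TK ratio normalized to hypoxic DMSO control. Wilcoxon test with Hochberg correction.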

[9] = biological target: T1, Hypoxia-inducible factor 1-alpha; test: Inhibition of HIF1alpha in human LNCAP cells assessed as hypoxia-induced VEGF secretion at 0.5 uM measured after 18 hrs under hypoxic conditions by ELISA
[10] = Cytotoxicity against human COLO205 cells measured after 48 hrs under hypoxic condition by CCK8 assay; type: functional, cell-based; conditions: COLO 205, 48 h
Outline: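 COLO 205 cells in RPMI-1640 with 10% FBS, seeded 15 000 cells/well. After 24 h, treated with fresh medium holding compound (0.001−10 μM), tirapazamine positive control or DMSO (0.5%, v/v). Incubated 48 h at 0.5% O2, then CCK-8 added for 2 h at 37 °C and absorbance read at 450 nm. Viability normalized to DMSO controls. Quadruplicate wells, triplicate experiments.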

[11] = biological target: T1, Hypoxia-inducible factor 1-alpha; test: Inhibition of hypoxia-induced HIF1alpha transcriptional activity in human LNCAP cells assessed as compound concentration causing inhibition of transcriptional activity measured after 18 hrs by hypoxia response element-driven dual luciferase reporter gene assay relative to hypoxia control; type: cell-based
Outline: (§2)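 LNCaP cells seeded 15 000/well and cotransfected (Lipofectamine 3000) with 10 ng pGL4.42 HRE-luciferase and 1 ng pRL-TK. After 24 h, treated in phenol-free RPMI-1640 with 0.1% charcoal-stripped FBS containing compound (0.1, 1, 10 μM). Incubated 18 h at 1% O2. Dual-luciferase HRE:TK ratio normalized to hypoxic DMSO control. Quadruplicate wells, triplicate experiments, Wilcoxon test with Hochberg correction.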

[12] = biological target: T1, Hypoxia-inducible factor 1-alpha; test: Inhibition of hypoxia-induced HIF1alpha transcriptional activity in human LNCAP cells at 0.1 to 10 uM measured after 18 hrs by hypoxia response element-driven dual luciferase reporter gene assay relative to hypoxia control; type: cell-based; outline: as §2
[13] = Cytotoxicity against human HCT116 cells measured after 48 hrs under hypoxic condition by CCK8 assay; type: functional, cell-based; conditions: HCT-116, 48 h
Outline: (§3)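 HCT 116 cells in McCoy's 5A with 10% FBS, seeded 10 000 cells/well. After 24 h, treated with compound (0.05−50 μM), tirapazamine positive control or DMSO (0.5%, v/v). Incubated 18 h or 48 h at 0.5% O2, then CCK-8 for 2 h at 37 °C with absorbance at 450 nm. Percent viability relative to DMSO controls. Quadruplicate wells, triplicate experiments.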

[14] = Cytotoxicity against human LNCAP cells measured after 18 hrs under hypoxic condition by CCK8 assay; type: functional, cell-based
Outline: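 LNCaP cells in phenol-free RPMI-1640 with 10% FBS, seeded 15 000 cells/well. After 24 h, exposed to compound (0.1−10 μM), tirapazamine or DMSO (0.5%, v/v) for 18 h at 1% O2. CCK-8 absorbance read at 450 nm after 2 h at 37 °C and normalized to DMSO controls to give percent viability. Quadruplicate wells, triplicate experiments.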

[15] = biological target: T1, Hypoxia-inducible factor 1-alpha; test: Inhibition of hypoxia-induced HIF1alpha transcriptional activity in human HCT116 cells assessed as compound concentration causing inhibition of transcriptional activity measured after 18 hrs by hypoxia response element-driven dual luciferase reporter gene assay relative to hypoxia control; type: cell-based; conditions: HCT-116; outline: as §1
[16] = Cytotoxicity against human HCT116 cells measured after 18 hrs under hypoxic condition by CCK8 assay; type: functional, cell-based; conditions: HCT-116, 18 h; outline: as §3
[17] = biological target: T1, Hypoxia-inducible factor 1-alpha; test: Inhibition of HIF1alpha in human LNCAP cells assessed as hypoxia-induced VEGF secretion at 0.25 to 1 uM measured after […] under hypoxic conditions by ELISA; type: cell-based

| Compound | IC50 [1] | inhibition [2] | inhibition [3] | inhibition [4] | inhibition [5] | inhibition [6] | inhibition [7] | inhibition (qualitative active call) [8] | inhibition [9] | IC50 [10] | Concentration causing inhibition [11] | inhibition outcome (active/inactive) [12] | IC50 [13] | IC50 [14] | Concentration causing inhibition [15] | IC50 [16] | inhibition [17] |
| --- | --- | --- | --- | --- | --- | --- | --- | --- | --- | --- | --- | --- | --- | --- | --- | --- | --- |
| CN1C(=O)[C@@]2(CO)SS[C@@]1(Cc1cn([C@]34C[C@@]56SS[C@](CO)(C(=O)N5[C@H]3Nc3ccccc34)N(C)C6=O)c3ccccc13)C(=O)N2C | 1.9 µM | Active | Active | Active | – | – | – | – | – | – | – | – | – | – | – | – | – |
| CN1C(=O)[C@]23CC4=CC=C[C@H](O)[C@H]4N2C(=O)[C@@]1(CO)SS3 | – | – | – | – | Active | Active | Active | – | – | – | – | – | – | – | – | – | – |
| Cn1c(C[C@H](N)C(=O)O)cnc1S[C@H]1[C@H]2C(=O)C=C3S[C@H]4C[C@]31C1=C(N4)C(=O)c3[nH]cc4c3C1=[N+]2CC4 | 2.2 µM | – | – | – | – | – | – | Active | Active | > 10 µM | 0.1 µM | Active | > 50 µM | > 10 µM | 0.5 µM | > 10 µM | – |
| Nc1n[n+]([O-])c2ccccc2[n+]1[O-] [TIRAPAZAMINE] | – | – | – | – | – | – | – | – | – | 47.7 µM | – | – | 11.9 µM | – | – | 72.7 µM | – |
| O=C1C=C2S[C@H]3C[C@]2(C=C1Br)C1=C(N3)C(=O)c2[nH]cc3c2C1=NCC3 [(+)-DISCORHABDIN B] | 3.7 µM | – | – | – | – | – | – | Active | – | 1.8 µM | 1 µM | Active | – | 7 µM | 0.1 µM | 3.1 µM | – |
| O=C1C=C(S[C@H]2[C@H]3C(=O)C=C4S[C@H]5C[C@]42C2=C(N5)C(=O)c4[nH]cc5c4C2=[N+]3CC5)[C@]2(C=C1Br)CCNC1=C2C2=NCCc3c[nH]c(c32)C1=O | 2.4 µM | – | – | – | – | – | – | Active | – | > 10 µM | 1 µM | Active | 26.8 µM | > 10 µM | 0.1 µM | > 10 µM | – |
| O=C1C2=C3C4=[N+](CCc5c[nH]c1c54)[C@@H]1C(=O)C=C4S[C@@H](C[C@@]43[C@H]1O)N2 | 0.73 µM | – | – | – | – | – | – | Active | – | 7.6 µM | 1 µM | Active | > 50 µM | 8.3 µM | 0.1 µM | 6.2 µM | Active |
| O=C1C2=C(C3=NCCc4c[nH]c1c43)[C@]1(C=C(Br)[C@H](O)C(Br)=C1)CCN2 | 35.2 µM | – | – | – | – | – | – | Active | – | 5.1 µM | 1 µM | Active | – | > 10 µM | 10 µM | 8.6 µM | – |
| O=C1C(NC2Cc3cc(Br)c(O)cc3S2)=CC2=NCCc3c[nH]c1c32 (centres undefined) [MAKALUVAMINE F] | 8.3 µM | – | – | – | – | – | – | Active | – | > 10 µM | 0.1 µM | Active | – | > 10 µM | 0.25 µM | 7.2 µM | – |
| O=C1C=C(SSC2=CC(=O)C(Br)=C[C@]23CCNC2=C3C3=NCCc4c[nH]c(c43)C2=O)[C@]2(C=C1Br)CCNC1=C2C2=NCCc3c[nH]c(c32)C1=O | > 100 µM | – | – | – | – | – | – | Active | – | > 10 µM | – | – | – | > 10 µM | 0.1 µM | > 10 µM | – |
